# From PubChem
# A selection: hits, their analogues and other compounds. The true share with any hit is near 9.4%.
# SKKanGAS inh – inhibitors of SKKanGAS S. pyogenes growth in kanamycin (SK-promoter or general growth effect). inhibition, % at 7.5 µM. actives 1.3% (n = 300,000). BacTiter-Glo, 6 h;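 active means mean replicate score, as percent of positive control median, at least 50; inconclusive means mean below 50 but one replicate at or above 50; inactive means mean and every replicate below 50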;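 further: strain carries kanamycin resistance gene driven by streptokinase promoter and grows in 40 µg/ml kanamycin; loss of luminescence reflects streptokinase promoter inhibition or plain growth inhibition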
# Beta apoptosis – blocks beta cell apoptosis; AID 435005; actives 0.8% (n = 300,000); protection from apoptosis, % (concentration not given with the values); INS-1E cytokine-induced death, ATP luminescence, 48 h; percent of positive-control rescue, neutral wells zero;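 active means Every replicate reaches about 75%, or at least half do and their mean reaches it too, limit read from the data; inconclusive means At least half of replicates reach the limit but their mean does not; inactive means Under half of replicates reach the limit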;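 further: higher means more ATP so stronger rescue from cytokine killing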
# Lmaj promast – reduces viability of Leishmania major promastigotes. AID 1063. actives 9% (n = 200,000). inhibition, % at 10 µM. resazurin fluorescence viability; in the data active means inhibition above about 50%;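 further: promastigotes grown with compound for 44 hours at 28 °C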
# CSC inhib – blocks cancer stem cells. cancer stem cell-like cells viability, luminescence. inhibition, % at 7.5 µM. actives 1.1% (n = 300,000); in the data active means inhibition above about 75%; inconclusive means no clear call, values can overlap the other calls; tested in HMLE shEcad cells
# T cruzi repl – T. cruzi replication inhibition; actives 1.4% (n = 300,000); T. cruzi beta-gal in NIH3T3, luminescence, 90 h; inhibition, % (concentration not given with the values);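 active means mean inhibition across valid replicates above about 55%, limit read from the data; inconclusive means mean below that limit but half or more replicates reach it; inactive means mean below it, under half of replicates reach it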;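 further: signal also drops with host cell toxicity which is not excluded here; higher percent means less beta-gal luminescence so fewer parasites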
#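 System: Mouse NIH/3T3 fibroblasts infected with β-gal-expressing T. cruzi Tulahuen C4 | Quantity: NIH/3T3 cells, 5,000 per well | Reagent: 5000 reporter trypomastigotes per well | Dosing: Compound pinned at 50 nL/well, DMSO | Schedule: 3 h host attachment, then at least 90 h co-culture | Detection: GalScreen luminescence, 60 min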
# Mdm2 MdmX PPI – human Mdm2/MdmX binding inhibition. actives 3% (n = 330,000). SaOS-2 split-luciferase Mdm2/MdmX complementation, luminescence. inhibition, % at 8 µM. O15151+Q00987;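 active means inhibition of at least 50% at 8 µM in the primary screen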
# Target sequence (O15151 whole entry, looked up): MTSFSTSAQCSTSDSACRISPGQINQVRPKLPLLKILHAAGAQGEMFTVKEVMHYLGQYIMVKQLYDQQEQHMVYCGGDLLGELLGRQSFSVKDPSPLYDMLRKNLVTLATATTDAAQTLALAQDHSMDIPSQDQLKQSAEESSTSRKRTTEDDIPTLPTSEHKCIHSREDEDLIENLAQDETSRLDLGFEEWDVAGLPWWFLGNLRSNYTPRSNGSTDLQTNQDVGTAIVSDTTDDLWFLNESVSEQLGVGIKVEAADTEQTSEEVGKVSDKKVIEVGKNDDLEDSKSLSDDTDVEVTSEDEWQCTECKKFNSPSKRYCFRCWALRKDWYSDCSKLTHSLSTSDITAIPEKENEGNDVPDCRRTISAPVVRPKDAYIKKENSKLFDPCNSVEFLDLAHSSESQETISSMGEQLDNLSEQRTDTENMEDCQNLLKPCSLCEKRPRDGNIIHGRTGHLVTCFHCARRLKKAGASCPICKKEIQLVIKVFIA
# Target sequence (Q00987 whole entry, looked up): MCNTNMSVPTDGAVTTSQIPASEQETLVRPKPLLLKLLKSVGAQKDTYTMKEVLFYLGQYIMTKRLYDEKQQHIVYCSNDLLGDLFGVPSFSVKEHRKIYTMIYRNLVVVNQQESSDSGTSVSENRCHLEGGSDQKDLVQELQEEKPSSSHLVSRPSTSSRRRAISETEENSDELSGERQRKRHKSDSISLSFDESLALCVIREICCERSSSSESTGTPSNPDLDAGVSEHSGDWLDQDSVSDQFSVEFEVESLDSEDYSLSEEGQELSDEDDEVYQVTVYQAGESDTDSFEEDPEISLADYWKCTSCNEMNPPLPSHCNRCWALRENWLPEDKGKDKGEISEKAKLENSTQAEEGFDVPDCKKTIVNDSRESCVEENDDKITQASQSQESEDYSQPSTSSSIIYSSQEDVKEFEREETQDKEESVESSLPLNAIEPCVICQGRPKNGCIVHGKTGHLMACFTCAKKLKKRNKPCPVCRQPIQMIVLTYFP
# Hits are given with their value; 0 = inactive; ? = inconclusive; - = no result shown.
SMILES,SKKanGAS inh,Beta apoptosis,Lmaj promast,CSC inhib,T cruzi repl,Mdm2 MdmX PPI
Cn1c(=NC(=O)COc2ccccc2)sc2cccc(F)c21,0,0,-,0,0,0
COCCN(C(=O)CSc1nnc(-c2ccccc2F)o1)c1c(N)n(CC(C)C)c(=O)[nH]c1=O,0,0,-,0,0,0
CCC/C(O)=C1\C(=O)CC(c2ccccc2)CC1=NCCc1c(C)[nH]c2ccc(C)cc12 (stereo unspecified),0,0,58,0,0,0
CSc1nc(N2CCN(c3ccccc3)CC2)cc(N2CCN(c3ccccc3)CC2)n1,0,0,0,0,0,0
CC1=CC(=O)C=C(C)C1=NOc1ccc([N+](=O)[O-])cc1,0,0,59.6,0,0,0
CCc1ccccc1N1CC(C(=O)Nc2nccs2)CC1=O (stereo unspecified),0,0,-,0,0,0
Cc1ccc(NC(=O)CN2C(=O)NC(Cc3c[nH]c4ccccc34)C2=O)cc1 (stereo unspecified),-,0,-,0,-,0
Cn1c(=O)c(=O)n(C)c2cc(N3CCCC3)c(NS(=O)(=O)c3ccc(Cl)cc3)cc21,0,-,-,0,0,0
CC(C)Cc1ccc(CN2CCCC(NC(=O)c3nn(C)c(=O)c4ccccc34)C2)cc1 (stereo unspecified),0,-,-,-,60.4,0
COc1ccc(CNc2cc(NCCCO)c([N+](=O)[O-])c3nonc23)cc1,0,0,67,0,0,0
COC(=O)[C@@]12CCCCN1[C@H](c1ccc(-c3ccccc3)c(OC)c1)[C@H]1C(=O)N(C)C(=O)[C@H]12,-,0,-,-,-,0
COc1cccc(/C=N/NC(=O)CNC(=O)COc2ccccc2)c1O,0,0,-,0,0,0
S=c1[nH]cnc2scc(-c3ccccc3)c12,0,-,99,0,0,0
Cc1ccc(/C=N/NC(=O)CSc2nc3ccccc3s2)o1,0,0,0,0,0,0
O=C(NCCCc1ccccc1)[C@@H]1Cc2ccccc2CN1,0,0,-,0,0,0
CC(C)(C)c1cc[n+](C2=C([O-])c3ccccc3C(=O)/C2=N\S(=O)(=O)c2cccs2)cc1,56.1,107.4,-,0,0,0
COc1ccc(OC)c(-c2csc(NC(=O)CSc3ccc([N+](=O)[O-])cc3)n2)c1,0,0,85,0,0,0
O=C(N/N=C/c1nn(-c2ccccc2)cc1-c1ccc(Cl)cc1)c1ccncc1,0,0,60.2,0,0,0
O=C1Nc2ccccc2Oc2cc([N+](=O)[O-])ccc21,0,0,0,0,67,0
Cc1onc(-c2ccccc2)c1C(=O)NNC(=S)NC(=O)c1ccc2c(c1)OCO2,98,0,-,0,0,0
O=C(CCN1C(=O)c2ccccc2S1(=O)=O)Nc1ccc2c(c1)OCCO2,0,0,0,0,0,0
O=C(O)c1ccc(N/N=C/C=C/c2ccccc2[N+](=O)[O-])cc1,0,0,0,0,0,0
O=[N+]([O-])c1cccc(Cl)c1CSc1ccccn1,0,0,0,0,0,0
COc1cc(/C(C)=N/Nc2ccc(C(=O)O)cc2)cc(OC)c1OC,0,0,0,0,0,0
Clc1cccc(Cl)c1Cn1c(-c2cccnc2Cl)nc2ccccc21,0,0,76,0,0,0
SMILES,SKKanGAS inh,Beta apoptosis,Lmaj promast,CSC inhib,T cruzi repl,Mdm2 MdmX PPI
CC(C)(C)NC(=O)Cn1nnc(-c2ccccc2NC(=O)c2cnccn2)n1,0,0,0,-,0,0
CC(=O)NC1(NC(C)=O)CCN(C)CC1,0,0,0,0,0,0
COc1ccc(-c2cnc(NCc3cc4c(cc3[N+](=O)[O-])OCO4)n2C)cc1,0,0,98.3,0,0,0
O=C(N1CCN(c2cccc(Cl)c2)CC1)C1(S(=O)(=O)c2ccc(Cl)cc2)CC1,0,0,99,0,0,0
COc1ccc2[nH]cc(C(=O)CN3CC(C)CC(C)C3)c2c1 (stereo unspecified),0,0,-,0,0,0
CCCNC(=O)Cn1c(=O)/c(=C\c2ccc(-c3ccc([N+](=O)[O-])cc3)o2)s/c1=C\C(=O)C(C)(C)C,0,0,73,0,0,-
Cc1csc(NC(=O)NCC2CCCC(CNC(=O)Nc3nc(C)cs3)C2)n1 (stereo unspecified),0,0,-,0,0,0
Cc1cccc(CN2CCN(CCCc3ccccc3)CC2)c1,0,0,96,-,63,0
COc1ccc(-c2nc3ccccc3n2Cc2ccc(C)cc2)cc1,0,0,82.5,0,0,0
Cc1ccc(-c2nnn(CC(=O)N3c4ccccc4CCc4ccccc43)n2)cc1,0,0,0,0,57.8,0
COc1ccc(CC(=O)Nc2cccc3c2CCCC3)cc1,0,0,-,0,0,0
CCC(C)[C@H](NC(=O)Nc1ccccc1F)C(=O)O (stereo partly specified),0,0,-,0,0,0
CCOc1ccc(-n2c(Cc3cc(=O)[nH]c(=O)[nH]3)nnc2SCC(=O)Nc2nnc(C)s2)cc1,0,0,0,0,0,0
CCCOc1ccc(-c2nc(N3CCN(CC)CC3)c3ccccc3n2)cc1,0,0,-,88,0,0
COc1ccc(-c2ccc(SCC(=O)c3ccccc3)nn2)cc1OC,0,0,60.7,0,0,0
O=C(CCCSc1nnnn1-c1cccc2ccccc12)c1ccc(F)cc1,0,0,0,0,0,0
Cc1ccc(S(=O)(=O)Nc2ccc(-c3nc4cc(NS(=O)(=O)c5ccc(C)cc5)ccc4o3)cc2)cc1,-,-,98.5,-,-,-
O=C(c1ccc(S(=O)(=O)Nc2ccccc2F)cc1)N1CCN(c2ccccn2)CC1,-,-,-,-,-,0
CCOC(=O)C1(CCCc2ccccc2)CCN(C2CCN(C(C)=O)CC2)CC1,0,0,78,0,0,0
O=C(CCS(=O)(=O)c1ccc(Cl)cc1)N1CCCc2ccccc21,0,0,-,0,0,0
Cc1nc(Nc2nc(CSc3ccc(Cl)cc3)cc(=O)[nH]2)nc2ccccc12,0,0,0,0,0,0
CN(C)c1cccc(C(=O)NNC(=O)CSc2ccccc2)c1,0,0,-,-,0,0
Cc1cc(NC2CCCCC2)nc(NCc2ccccc2)n1,0,104.4,97.1,0,57.5,0
COc1ccc(NC(=O)CC2C(=O)N(CCc3ccccc3)C(=S)N2Cc2cccnc2)cc1 (stereo unspecified),0,0,85,0,63,0
O=C(c1ccccc1)N1CCN(C(=O)c2cccnc2)CC1,0,0,-,0,0,0
c1ccc2c(Nc3nc(N4CCOCC4)c4ccccc4n3)cccc2c1,0,0,88.1,0,0,0
CCCCOc1ccc(C(=O)Nc2ccc(SC(F)F)cc2)cc1OC,0,0,71,0,0,0
